Reference: publication PMC12263870 (Scientific Reports, 2025)

How the values were obtained:
[1] = tested on: BSA-glycation mediated methylglyoxal (MG); test: Anti-glycation assay: BSA-glycation mediated methylglyoxal; type: biochemical, bovine; details: for IC50: read-out: BSA-glycation inhibition category by IC50 criteria, category in words; for BSA-glycation mediated MG % Inhibition at 500 µM: mean ± SD
In short: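 Fluorescence anti-glycation assay. BSA (10 mg/mL) was in 0.1 M phosphate buffer pH 7.4 with 0.02% NaN3, and 14 mM methylglyoxal was in phosphate buffer. Test compound in DMSO was preincubated with buffer and methylglyoxal at 37°C for 2 h. BSA was then added and the mix incubated at 37°C for 1 day. Fluorescence (ex 370/em 450 nm) was read against a no-inhibitor blank. Aminoguanidine hydrochloride was the positive control. Triplicate, two independent experiments, mean ± SD.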

α-amylase = target: T1, α-amylase (Sus scrofa, UniProt P00690); test: Inhibitory kinetic analysis; type: biochemical, porcine
T1 sequence (P00690 16-511): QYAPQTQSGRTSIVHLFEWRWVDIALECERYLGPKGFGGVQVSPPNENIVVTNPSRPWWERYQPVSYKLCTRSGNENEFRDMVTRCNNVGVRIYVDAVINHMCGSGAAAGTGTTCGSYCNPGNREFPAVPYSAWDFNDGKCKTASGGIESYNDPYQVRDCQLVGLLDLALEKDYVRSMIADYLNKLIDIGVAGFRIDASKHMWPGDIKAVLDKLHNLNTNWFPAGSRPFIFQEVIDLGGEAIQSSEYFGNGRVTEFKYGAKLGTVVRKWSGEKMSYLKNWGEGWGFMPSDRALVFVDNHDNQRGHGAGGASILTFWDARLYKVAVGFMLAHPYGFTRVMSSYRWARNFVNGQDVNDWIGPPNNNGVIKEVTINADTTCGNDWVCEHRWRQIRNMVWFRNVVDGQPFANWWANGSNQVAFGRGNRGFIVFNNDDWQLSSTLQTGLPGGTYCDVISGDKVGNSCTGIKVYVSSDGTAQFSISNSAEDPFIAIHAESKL
In short: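 Porcine pancreatic α-amylase (type VI-B) in phosphate buffer pH 6.0 with 0.02% NaN3. Enzyme stock was 1 mg/mL and CNP-G3 stock 0.5 mM. Test compound and enzyme were preincubated at 37°C for 10 min, then CNP-G3 was added at varied concentrations for 30 min at 37°C, read at 405 nm. Three inhibitor concentrations were used. Inhibition type came from Lineweaver–Burk plots, Ki and Kis from secondary slope and intercept plots.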

SMILES	IC50 [1]	also measured
O=c1cc(-c2ccc(O)cc2)oc2c(Br)c(O)c(Br)c(O)c12 [Compound F2a, 6,8-Dibromoapigenin]	10.1 to 100 µM	
O=C1C[C@@H](c2ccc(O)cc2)Oc2c(Br)c(O)c(Br)c(O)c21 [Compound F11a, 6,8-Dibromonaringenin]	10.1 to 100 µM	
O=c1c(O)c(-c2ccc(O)c(O)c2)oc2cc(O)cc(O)c12 [Compound F7, Quercetin]	10.1 to 100 µM	
Cl.N=C(N)NN [Aminoguanidine hydrochloride, reference compound]		BSA-glycation mediated MG % Inhibition at 500 µM [1]: 79.66%
O=C1C[C@@H](c2ccc(O)cc2)Oc2cc(O)cc(O)c21 [Compound F11, Naringenin]		BSA-glycation mediated MG % Inhibition at 500 µM [1]: 56.89%
O=c1cc(-c2ccc(O)c(O)c2)oc2c(Br)c(O)c(Br)c(O)c12 [Compound F3a, 6,8-Dibromoluteolin]	10.1 to 100 µM	Ki (α-amylase): 0.18 µM; Inhibition type, α-amylase (α-amylase; Lineweaver-Burk plot, CNP-G3): mixed-type
O=c1cc(-c2ccc(O)c(O)c2)oc2cc(O)cc(O)c12 [Compound F3, Luteolin]	10.1 to 100 µM	
O=c1c(O)c(-c2ccc(O)cc2O)oc2cc(O)cc(O)c12 [Compound F6, Morin]	100 to 200 µM	
